The values below come from ChEMBL document CHEMBL1153361, “Synthesis and in vitro characterization of radioiodinatable benzodiazepines selective for type 1 and type 2 cholecystokinin receptors” (J Med Chem, 2009).

Activity calls are given as the source filed them. The calls are words filed in the database; no cut-off is given here.

What is called Ki is the dissociation constant of the complex between target and ligand, obtained from inhibition or displacement. A higher Ki goes with a looser hold on the target. What is called Kd is the free concentration of one partner at which half of the binding sites on the other are occupied at equilibrium, for simple one-to-one binding. High values mean weaker binding, low ones tighter binding.

Test [1] has as its target T1, Gastrin/cholecystokinin type B receptor (Homo sapiens, UniProt P32239).
T1 sequence (P32239 whole entry): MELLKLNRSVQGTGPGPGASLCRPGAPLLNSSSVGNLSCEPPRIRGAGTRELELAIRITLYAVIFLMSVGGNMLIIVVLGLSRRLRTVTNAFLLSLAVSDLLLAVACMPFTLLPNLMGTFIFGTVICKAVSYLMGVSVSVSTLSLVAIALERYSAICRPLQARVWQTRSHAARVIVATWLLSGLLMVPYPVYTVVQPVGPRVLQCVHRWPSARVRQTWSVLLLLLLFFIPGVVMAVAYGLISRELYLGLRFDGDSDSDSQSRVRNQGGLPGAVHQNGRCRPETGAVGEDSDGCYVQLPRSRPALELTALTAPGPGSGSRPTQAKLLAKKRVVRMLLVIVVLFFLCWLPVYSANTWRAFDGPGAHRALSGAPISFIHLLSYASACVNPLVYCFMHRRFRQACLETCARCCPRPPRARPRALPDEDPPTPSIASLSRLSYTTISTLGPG
Description: (§1) Displacement of [125I](R)-1-(3-iodophenyl)-3-(1-methyl-2-oxo-5-phenyl-2,3-dihydro-1Hbenzo[e][1,4]diazepin-3-yl)urea from human CCK2 receptor expressed in CHO cells by gamma spectrometry. Format: cell-based. A digest of the protocol: (§2)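 Homologous competition in membranes (5–10 µg protein) from CHO cells expressing human receptor. 10 pM radioligand (about 20,000 cpm) plus cold ligand 0–1 µM in KRH with 0.2% BSA and 0.01% soybean trypsin inhibitor, 1 h at room temperature. Filtration, gamma counting. Ki fitted by LIGAND nonlinear least squares. Duplicate/triplicate, ≥3 independent experiments.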
In general terms: In a radioligand displacement assay an active substance lowers the binding of a labelled ligand.

For test [2], the target named is T2, Cholecystokinin receptor type A (Homo sapiens, UniProt P32238).
T2 sequence (P32238 whole entry): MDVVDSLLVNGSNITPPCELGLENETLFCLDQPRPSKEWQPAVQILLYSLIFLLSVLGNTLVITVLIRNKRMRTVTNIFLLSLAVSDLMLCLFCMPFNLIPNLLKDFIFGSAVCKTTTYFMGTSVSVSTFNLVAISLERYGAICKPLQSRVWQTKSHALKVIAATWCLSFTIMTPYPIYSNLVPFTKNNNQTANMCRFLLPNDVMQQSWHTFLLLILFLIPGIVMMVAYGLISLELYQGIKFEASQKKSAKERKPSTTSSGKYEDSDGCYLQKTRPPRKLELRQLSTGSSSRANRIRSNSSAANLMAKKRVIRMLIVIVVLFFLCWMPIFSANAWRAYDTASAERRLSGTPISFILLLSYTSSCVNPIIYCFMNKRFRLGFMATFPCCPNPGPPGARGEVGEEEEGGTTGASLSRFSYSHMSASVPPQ
Description: Binding affinity to human CCK1 receptor expressed in CHO cell membrane by saturation binding assay. Format: cell membranes. A digest of the protocol: (§3)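 Membranes (5–10 µg protein) from CHO cells stably expressing human CCK1 or CCK2 receptor, incubated with increasing radioligand in KRH pH 7.4 with 0.2% BSA and 0.01% soybean trypsin inhibitor, 1 h at room temperature. Nonspecific binding taken with 1 µM cold homolog. Filtration, gamma counting. Kd and Bmax fitted in LIGAND.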

The target in test [3] is T2, Cholecystokinin receptor type A. In words: biochemical.
Test [4] has as its target T3, Gastrin/cholecystokinin type B receptor (Homo sapiens) (UniProt P32239).
T3 sequence (whole entry): T1 sequence (P32239 whole entry)
Described as §1. The conditions noted are these: tested as the 125I-labelled form. Format: cell-based. The method in brief: as §2

Test [5] addresses T3, Gastrin/cholecystokinin type B receptor (Homo sapiens). In words: Induction of receptor internalization in YFP-tagged human CCK2 receptor expressed in CHO cells at 100 nM after 90 mins. Format: cell-based. The method in brief: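 CHO cells stably expressing YFP-tagged receptor, grown ≥48 h on coverslips, bound with 100 nM ligand at 4 °C for 90 min in PBS with 0.08 mM CaCl2 and 0.1 mM MgCl2. After washing, cells were warmed to 37 °C for varying times, fixed in 2% paraformaldehyde, and imaged by confocal microscopy for surface versus internal YFP (ex 488, em >505 nm).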

Test [6] shares this target. Description: Displacement of [125I]CCK from CCK2 receptor in human muscular layer of gall bladder assessed as binding density per mg of tissue by autoradiography. As to conditions: tested as the 125I-labelled form. It is filed as tissue-based.
The target is the same in test [7]. In words: Binding affinity to CCK2 receptor in human gastrointestinal stromal tumor in presence of (R)-1-(3-iodophenyl)-3-(1-methyl-2-oxo-5-phenyl-2,3-dihydro-1Hbenzo[e][1,4]diazepin-3-yl)urea. As to conditions: tested as the 125I-labelled form.
For test [8] the target is unchanged. Description: Antagonist activity at human CCK2 receptor expressed in CHO cells assessed as inhibition of CCK8-stimulated intracellular calcium response preincubated for 100 seconds before CCK8 challenge. Format: functional, cell-based. The method in brief: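 Fura-2 AM-loaded (5 μM, 30 min, 37 °C) CHO cells stably expressing human receptor, about 2 million per measurement. Cells were pre-incubated 100 s with increasing ligand concentrations, then stimulated with CCK-8 (final 10^-9 M) at 37 °C. Ratiometric read-out with excitation at 340/380 nm and emission at 520 nm, collected over 300 s. Means of 3 independent experiments.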
Background: Calcium assays in cells follow changes in intracellular calcium, usually with a dye or a luminescent sensor.

Test [9] shares this target. In words: Displacement of [125I]CCK from CCK2 receptor in human medullary thyroid carcinoma assessed as binding density per mg of tissue by autoradiography. The conditions noted are these: tested as the 125I-labelled form.
Test [10] shares this target. Description: Agonist activity at human CCK2 receptor expressed in CHO cells assessed as stimulation of intracellular calcium response. Format: functional, cell-based. A digest of the protocol: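 CHO cells stably expressing human receptor, detached non-enzymatically, loaded with 5 μM Fura-2 AM for 30 min at 37 °C in serum-free Ham's F12. About 2 million cells per measurement were stimulated with test ligand (10 pM to 10 μM) at 37 °C. Fluorescence was read with excitation at 340/380 nm and emission at 520 nm over 300 s. Three independent experiments.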

Test [11] shares this target. Description: Binding affinity to CCK2 receptor in human gastrointestinal stromal tumor in presence of CCK1 antagonist L364718. The conditions noted are these: tested as the 125I-labelled form.
For test [12] the target is unchanged. In words: Binding affinity to CCK2 receptor in human gastrointestinal stromal tumor in presence of CCK8. As to conditions: tested as the 125I-labelled form.
Test [13] addresses T1, Gastrin/cholecystokinin type B receptor. In words: Binding affinity to human CCK2 receptor expressed in CHO cell membrane by saturation binding assay. It is filed as cell membranes. The method in brief:
as §3

Take `CN1C(=O)[C@@H](NC(=O)Nc2cccc([125I])c2)N=C(c2ccccc2)c2ccccc21`: the Ki in test [1] is 1 nM; in [3] it was 174 nM. Also, the Kd in test [2] was 1.15 nM.

For `CN1C(=O)[C@H](NC(=O)Nc2cccc(I)c2)N=C(c2ccccc2)c2ccccc21`, the Activity entry in test [4] and in test [8] was “Dose-dependent effect” in each case. The outcome in test [5] was Active. Besides, the Activity (disintegrations/minute) was 970 in [6] and 602 in test [9]. In addition, the result in test [7], in test [10], in test [11] and in [12] was inactive.

Take `CN1C(=O)[C@@H](NC(=O)Nc2cccc(I)c2)N=C(c2ccccc2)c2ccccc21`: the Activity result in [4] and in test [8] was “Dose-dependent effect” throughout. Besides, the outcome in [10] was inactive.

As to `CN1C(=O)[C@H](NC(=O)Nc2cccc([125I])c2)N=C(c2ccccc2)c2ccccc21`, the Ki was 537 nM in test [1] and 3.72 nM in [3]. Further, in test [13], the Kd is 2.95 nM.
